ChEMBL document CHEMBL4011598, “Sulfonamides as Selective NaV1.7 Inhibitors: Optimizing Potency and Pharmacokinetics While Mitigating Metabolic Liabilities” (J Med Chem, 2017)
pIC50: −log10 of the molar value. In brackets after ≈: the same amount, converted by molar mass. Activity calls are given as the source filed them. The calls are words filed in the database; no cut-off is given here.

How the values were obtained:
Canis familiaris = assay: Unbound clearance in dog at 0.25 mg/kg, iv; format: ADME, organism-based, Canis lupus familiaris; conditions: in vivo
In short: (§1)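 Male dogs received a single 0.25 mg/kg iv dose in DMSO. Unbound clearance (CLu) is total clearance divided by fu, the unbound fraction in plasma.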

[1] = AUC in rat at 10 mg/kg, po; format: ADME, organism-based; conditions: in vivo
Mus musculus [2] = assay: Antipruriceptive activity in C57Bl/6 mouse assessed as reduction in number of histamine-induced scratching bouts at 30 to 300 mg/kg, po administered 4 hrs prior to histamine challenge measured over 15 mins; format: functional, organism-based
[3] = Intrinsic clearance in rat liver microsomes at 1 uM after 1 to 40 mins in presence of NADPH by LC-MS/MS analysis; format: ADME, microsome; conditions: read-out: CLH
[4] = Unbound fraction in rat plasma at 5 uM by LC-MS/MS method; format: ADME, cell-free
[5] = biological target: Sodium channel protein type 8 subunit alpha (Homo sapiens, UniProt Q9UQD0); assay: Inhibition of human Nav1.6 expressed in HEK293 cells assessed as reduction in peak inward current by ionworks quattro electrophysiology assay; format: cell-based
[6] = AUC in dog at 2 mg/kg, po; format: ADME, organism-based, Canis lupus familiaris; conditions: in vivo
[7] = biological target: Sodium channel protein type 9 subunit alpha (Rattus norvegicus, UniProt O08562); assay: Inhibition of rat Nav1.7 expressed in HEK293T cells incubated for 3 to 5 mins at -125 mV holding potential by electrophysiology assay; format: cell-based
[8] = Tmax in rat at 10 mg/kg, po; format: ADME, organism-based; conditions: in vivo
[9] = biological target: Sodium channel protein type 5 subunit alpha (Homo sapiens, UniProt Q14524); assay: Inhibition of human Nav1.5 expressed in HEK293 cells assessed as reduction in peak inward current by ionworks quattro electrophysiology assay; format: cell-based
Rattus norvegicus = assay: Unbound clearance in rat at 0.5 mg/kg, iv; format: ADME, organism-based; conditions: in vivo
In short: (§2)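 Male rats given a single 0.5 mg/kg iv dose in DMSO. Unbound clearance (CLu) is total clearance divided by fu, the unbound fraction in plasma.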

[10] = Aqueous solubility of the compound in PBS after 48 hrs by shake flask method; format: physicochemical
[11] = biological target: T1, Sodium channel protein type 9 subunit alpha (Homo sapiens, UniProt Q15858); assay: Inhibition of human Nav1.7 expressed in HEK293 cells incubated for 3 to 5 mins at -125 mV holding potential by electrophysiology assay; format: cell-based
[12] = Half life in rat at 0.5 mg/kg, iv; format: ADME, organism-based; conditions: in vivo; in short: as §2
[13] = Oral bioavailability in dog at 2 mg/kg; format: ADME, organism-based, Canis lupus familiaris; conditions: in vivo
[14] = biological target: T1, Sodium channel protein type 9 subunit alpha; assay: Inhibition of human Nav1.7 expressed in HEK293 cells assessed as reduction in peak inward current by ionworks quattro electrophysiology assay; format: cell-based
[15] = Unbound fraction in mouse plasma at 5 uM by LC-MS/MS method; format: ADME, cell-free
[16] = Total clearance in dog at 0.25 mg/kg, iv; format: ADME, organism-based, Canis lupus familiaris; conditions: in vivo; in short: as §1
Cytochrome P450 3A4 = Cytochrome P450 3A4 (Homo sapiens, UniProt P08684); assay: Inhibition of CYP3A4 (unknown origin); format: ADME
[17] = Oral bioavailability in rat at 10 mg/kg; format: ADME, organism-based; conditions: in vivo
Plasma [18] = assay: Total plasma concentration in C57Bl/6 mouse at 300 mg/kg, po; format: ADME, organism-based; conditions: in vivo
[19] = biological target: Sodium channel protein type 1 subunit alpha (Homo sapiens, UniProt P35498); assay: Inhibition of human Nav1.1 expressed in HEK293 cells assessed as reduction in peak inward current by ionworks quattro electrophysiology assay; format: cell-based
Plasma [20] = assay: Total plasma concentration in C57Bl/6 mouse at 100 mg/kg, po; format: ADME, organism-based; conditions: in vivo
[21] = biological target: Sodium channel protein type 9 subunit alpha (Mus musculus, UniProt Q62205); assay: Inhibition of mouse Nav1.7 expressed in HEK293 cells incubated for 3 to 5 mins at -125 mV holding potential by electrophysiology assay; format: cell-based
[22] = biological target: Sodium channel protein type 3 subunit alpha (Homo sapiens, UniProt Q9NY46); assay: Inhibition of human Nav1.3 expressed in CHO cells assessed as reduction in peak inward current by ionworks quattro electrophysiology assay; format: cell-based
Plasma [23] = assay: Unbound plasma concentration in C57Bl/6 mouse at 100 mg/kg, po; format: ADME, organism-based; conditions: in vivo
Cytochrome P450 2C9 = Cytochrome P450 2C9 (Homo sapiens, UniProt P11712); assay: Inhibition of CYP2C9 (unknown origin); format: ADME
[24] = Tmax in dog at 2 mg/kg, po; format: ADME, organism-based, Canis lupus familiaris; conditions: in vivo
[25] = Unbound fraction in dog plasma at 5 uM by LC-MS/MS method; format: ADME, cell-free, Canis lupus familiaris
Mus musculus [26] = assay: Toxicity in naive C57Bl/6 mouse assessed as effect on basic locomotor movement at 30 to 300 mg/kg, po measured after 4 hrs for 60 mins by open field test; format: organism-based; conditions: in vivo
[27] = Intrinsic clearance in human liver microsomes at 1 uM after 1 to 40 mins in presence of NADPH by LC-MS/MS analysis; format: ADME, microsome; conditions: read-out: CLH
Plasma [28] = assay: Unbound plasma concentration in C57Bl/6 mouse at 30 mg/kg, po; format: ADME, organism-based; conditions: in vivo
Cytochrome P450 2D6 = Cytochrome P450 2D6 (Homo sapiens, UniProt P10635); assay: Inhibition of CYP2D6 (unknown origin); format: ADME
[29] = biological target: T1, Sodium channel protein type 9 subunit alpha; assay: Inhibition of human Nav1.7 at resting/closed state expressed in HEK293 cells at -140 mV holding potential by manual whole cell patch clamp electrophysiology assay; format: cell-based
[30] = biological target: Voltage-gated inwardly rectifying potassium channel KCNH2 (Homo sapiens, UniProt Q12809); assay: Inhibition of human hERG by patch clamp method
[31] = Ratio of unbound plasma concentration in C57Bl/6 mouse at 300 mg/kg, po to IC50 for human Nav1.7 at -125 mV holding potential
Cytochrome P450 1A2 = biological target: T2, Cytochrome P450 1A2 (Homo sapiens, UniProt P05177); assay: Inhibition of CYP1A2 (unknown origin); format: ADME
T2 sequence (P05177 whole entry): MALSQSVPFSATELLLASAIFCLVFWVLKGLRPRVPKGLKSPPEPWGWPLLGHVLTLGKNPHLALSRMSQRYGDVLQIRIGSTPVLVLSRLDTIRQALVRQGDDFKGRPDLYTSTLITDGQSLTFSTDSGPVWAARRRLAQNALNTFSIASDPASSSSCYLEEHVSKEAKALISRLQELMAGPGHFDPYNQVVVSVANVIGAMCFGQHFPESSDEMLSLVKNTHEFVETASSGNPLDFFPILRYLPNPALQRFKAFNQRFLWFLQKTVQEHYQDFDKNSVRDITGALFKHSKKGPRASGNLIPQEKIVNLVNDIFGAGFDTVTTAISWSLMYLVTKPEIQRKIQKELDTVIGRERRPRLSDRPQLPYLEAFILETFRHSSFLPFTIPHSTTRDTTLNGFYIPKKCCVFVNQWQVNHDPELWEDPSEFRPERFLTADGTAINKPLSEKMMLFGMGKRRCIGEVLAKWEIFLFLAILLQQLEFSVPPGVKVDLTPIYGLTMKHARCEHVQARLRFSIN

[32] = biological target: Sodium channel protein type 4 subunit alpha (Homo sapiens, UniProt P35499); assay: Inhibition of human Nav1.4 expressed in HEK293 cells assessed as reduction in peak inward current by ionworks quattro electrophysiology assay; format: cell-based
[33] = Volume of distribution at steady state in rat at 0.5 mg/kg, iv; format: ADME, organism-based; conditions: in vivo, read-out: Vdss; in short: as §2

T1 sequence (Q15858 whole entry): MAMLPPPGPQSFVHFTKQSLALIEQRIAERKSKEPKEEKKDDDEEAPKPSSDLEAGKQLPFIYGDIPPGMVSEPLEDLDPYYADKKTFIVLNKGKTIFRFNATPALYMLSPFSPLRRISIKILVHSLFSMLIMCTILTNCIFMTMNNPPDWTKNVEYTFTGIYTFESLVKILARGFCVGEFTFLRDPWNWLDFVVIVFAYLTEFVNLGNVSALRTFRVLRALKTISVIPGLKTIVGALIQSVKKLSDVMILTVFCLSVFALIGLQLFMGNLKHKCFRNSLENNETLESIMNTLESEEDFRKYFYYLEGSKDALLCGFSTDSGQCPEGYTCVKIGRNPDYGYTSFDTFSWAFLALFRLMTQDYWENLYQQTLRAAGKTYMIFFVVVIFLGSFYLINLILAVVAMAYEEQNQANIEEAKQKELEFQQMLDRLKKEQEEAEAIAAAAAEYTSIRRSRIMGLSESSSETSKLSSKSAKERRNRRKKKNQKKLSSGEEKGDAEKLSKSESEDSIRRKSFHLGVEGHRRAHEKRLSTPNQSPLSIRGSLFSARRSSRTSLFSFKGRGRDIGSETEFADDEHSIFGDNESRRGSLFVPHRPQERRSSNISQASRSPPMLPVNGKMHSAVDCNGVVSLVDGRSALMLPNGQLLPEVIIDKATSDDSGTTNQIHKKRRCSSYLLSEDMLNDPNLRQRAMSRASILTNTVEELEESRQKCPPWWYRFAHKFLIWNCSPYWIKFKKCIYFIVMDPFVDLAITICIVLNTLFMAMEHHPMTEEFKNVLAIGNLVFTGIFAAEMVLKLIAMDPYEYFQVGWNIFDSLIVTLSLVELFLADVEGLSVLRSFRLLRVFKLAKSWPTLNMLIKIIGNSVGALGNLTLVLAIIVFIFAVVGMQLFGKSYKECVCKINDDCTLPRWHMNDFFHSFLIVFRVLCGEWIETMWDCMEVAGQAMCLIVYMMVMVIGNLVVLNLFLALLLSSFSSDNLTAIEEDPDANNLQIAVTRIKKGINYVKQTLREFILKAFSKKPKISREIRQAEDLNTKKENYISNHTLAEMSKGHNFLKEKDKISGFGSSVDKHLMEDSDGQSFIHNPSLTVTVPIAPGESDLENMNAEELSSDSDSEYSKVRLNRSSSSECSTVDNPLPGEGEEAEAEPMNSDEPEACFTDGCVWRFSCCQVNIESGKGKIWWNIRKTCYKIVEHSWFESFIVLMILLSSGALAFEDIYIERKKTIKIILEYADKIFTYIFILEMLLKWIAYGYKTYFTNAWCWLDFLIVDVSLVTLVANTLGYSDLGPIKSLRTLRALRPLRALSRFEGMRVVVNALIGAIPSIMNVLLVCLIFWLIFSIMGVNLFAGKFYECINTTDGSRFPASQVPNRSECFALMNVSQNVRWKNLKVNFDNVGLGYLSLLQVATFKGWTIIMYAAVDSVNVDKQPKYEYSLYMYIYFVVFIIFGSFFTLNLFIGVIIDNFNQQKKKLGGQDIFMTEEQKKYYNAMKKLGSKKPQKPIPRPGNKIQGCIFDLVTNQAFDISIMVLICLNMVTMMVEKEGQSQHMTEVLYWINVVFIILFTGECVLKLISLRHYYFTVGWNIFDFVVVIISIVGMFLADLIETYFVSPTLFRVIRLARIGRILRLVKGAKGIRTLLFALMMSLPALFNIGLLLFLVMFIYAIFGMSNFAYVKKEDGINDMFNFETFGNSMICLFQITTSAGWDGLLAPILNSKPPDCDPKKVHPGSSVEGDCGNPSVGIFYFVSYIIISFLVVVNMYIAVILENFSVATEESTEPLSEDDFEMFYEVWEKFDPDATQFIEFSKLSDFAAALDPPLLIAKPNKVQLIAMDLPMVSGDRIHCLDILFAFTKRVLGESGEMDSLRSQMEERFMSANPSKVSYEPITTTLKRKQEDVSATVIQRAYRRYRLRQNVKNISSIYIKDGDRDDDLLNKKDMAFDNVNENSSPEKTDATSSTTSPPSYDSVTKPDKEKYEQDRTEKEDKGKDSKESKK
Sequence of Voltage-gated inwardly rectifying potassium channel KCNH2 (Q12809 whole entry): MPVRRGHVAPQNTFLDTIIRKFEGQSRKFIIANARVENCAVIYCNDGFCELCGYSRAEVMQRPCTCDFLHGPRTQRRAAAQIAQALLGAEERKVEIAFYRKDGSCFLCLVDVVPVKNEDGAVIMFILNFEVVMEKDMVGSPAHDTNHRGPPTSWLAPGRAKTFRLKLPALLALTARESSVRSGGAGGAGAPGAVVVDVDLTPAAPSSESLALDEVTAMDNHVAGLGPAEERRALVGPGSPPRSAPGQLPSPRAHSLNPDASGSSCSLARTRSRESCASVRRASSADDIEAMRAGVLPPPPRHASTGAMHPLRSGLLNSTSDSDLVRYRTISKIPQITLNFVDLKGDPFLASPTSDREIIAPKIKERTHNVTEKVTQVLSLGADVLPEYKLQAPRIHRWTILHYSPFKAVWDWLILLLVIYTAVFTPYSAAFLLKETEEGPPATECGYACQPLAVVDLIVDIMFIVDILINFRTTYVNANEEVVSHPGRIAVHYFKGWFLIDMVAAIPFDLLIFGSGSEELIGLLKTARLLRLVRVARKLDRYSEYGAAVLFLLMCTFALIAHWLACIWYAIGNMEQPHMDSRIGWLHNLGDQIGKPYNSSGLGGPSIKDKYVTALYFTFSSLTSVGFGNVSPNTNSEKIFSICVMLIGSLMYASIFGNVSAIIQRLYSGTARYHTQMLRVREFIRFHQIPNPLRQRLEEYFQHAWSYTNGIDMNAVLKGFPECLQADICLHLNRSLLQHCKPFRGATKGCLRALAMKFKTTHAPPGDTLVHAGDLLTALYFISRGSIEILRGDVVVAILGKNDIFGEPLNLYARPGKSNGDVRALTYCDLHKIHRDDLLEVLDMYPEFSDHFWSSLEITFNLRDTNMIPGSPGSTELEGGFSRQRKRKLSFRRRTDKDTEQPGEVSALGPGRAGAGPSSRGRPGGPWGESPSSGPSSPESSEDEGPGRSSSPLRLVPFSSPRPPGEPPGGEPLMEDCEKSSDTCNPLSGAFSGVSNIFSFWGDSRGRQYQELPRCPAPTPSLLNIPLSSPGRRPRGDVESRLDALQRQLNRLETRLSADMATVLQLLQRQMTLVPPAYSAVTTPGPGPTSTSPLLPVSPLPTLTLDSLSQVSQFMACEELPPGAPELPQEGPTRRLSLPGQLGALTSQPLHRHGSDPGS
Sequence of Sodium channel protein type 9 subunit alpha (Mus musculus, UniProt Q62205) (Q62205 whole entry): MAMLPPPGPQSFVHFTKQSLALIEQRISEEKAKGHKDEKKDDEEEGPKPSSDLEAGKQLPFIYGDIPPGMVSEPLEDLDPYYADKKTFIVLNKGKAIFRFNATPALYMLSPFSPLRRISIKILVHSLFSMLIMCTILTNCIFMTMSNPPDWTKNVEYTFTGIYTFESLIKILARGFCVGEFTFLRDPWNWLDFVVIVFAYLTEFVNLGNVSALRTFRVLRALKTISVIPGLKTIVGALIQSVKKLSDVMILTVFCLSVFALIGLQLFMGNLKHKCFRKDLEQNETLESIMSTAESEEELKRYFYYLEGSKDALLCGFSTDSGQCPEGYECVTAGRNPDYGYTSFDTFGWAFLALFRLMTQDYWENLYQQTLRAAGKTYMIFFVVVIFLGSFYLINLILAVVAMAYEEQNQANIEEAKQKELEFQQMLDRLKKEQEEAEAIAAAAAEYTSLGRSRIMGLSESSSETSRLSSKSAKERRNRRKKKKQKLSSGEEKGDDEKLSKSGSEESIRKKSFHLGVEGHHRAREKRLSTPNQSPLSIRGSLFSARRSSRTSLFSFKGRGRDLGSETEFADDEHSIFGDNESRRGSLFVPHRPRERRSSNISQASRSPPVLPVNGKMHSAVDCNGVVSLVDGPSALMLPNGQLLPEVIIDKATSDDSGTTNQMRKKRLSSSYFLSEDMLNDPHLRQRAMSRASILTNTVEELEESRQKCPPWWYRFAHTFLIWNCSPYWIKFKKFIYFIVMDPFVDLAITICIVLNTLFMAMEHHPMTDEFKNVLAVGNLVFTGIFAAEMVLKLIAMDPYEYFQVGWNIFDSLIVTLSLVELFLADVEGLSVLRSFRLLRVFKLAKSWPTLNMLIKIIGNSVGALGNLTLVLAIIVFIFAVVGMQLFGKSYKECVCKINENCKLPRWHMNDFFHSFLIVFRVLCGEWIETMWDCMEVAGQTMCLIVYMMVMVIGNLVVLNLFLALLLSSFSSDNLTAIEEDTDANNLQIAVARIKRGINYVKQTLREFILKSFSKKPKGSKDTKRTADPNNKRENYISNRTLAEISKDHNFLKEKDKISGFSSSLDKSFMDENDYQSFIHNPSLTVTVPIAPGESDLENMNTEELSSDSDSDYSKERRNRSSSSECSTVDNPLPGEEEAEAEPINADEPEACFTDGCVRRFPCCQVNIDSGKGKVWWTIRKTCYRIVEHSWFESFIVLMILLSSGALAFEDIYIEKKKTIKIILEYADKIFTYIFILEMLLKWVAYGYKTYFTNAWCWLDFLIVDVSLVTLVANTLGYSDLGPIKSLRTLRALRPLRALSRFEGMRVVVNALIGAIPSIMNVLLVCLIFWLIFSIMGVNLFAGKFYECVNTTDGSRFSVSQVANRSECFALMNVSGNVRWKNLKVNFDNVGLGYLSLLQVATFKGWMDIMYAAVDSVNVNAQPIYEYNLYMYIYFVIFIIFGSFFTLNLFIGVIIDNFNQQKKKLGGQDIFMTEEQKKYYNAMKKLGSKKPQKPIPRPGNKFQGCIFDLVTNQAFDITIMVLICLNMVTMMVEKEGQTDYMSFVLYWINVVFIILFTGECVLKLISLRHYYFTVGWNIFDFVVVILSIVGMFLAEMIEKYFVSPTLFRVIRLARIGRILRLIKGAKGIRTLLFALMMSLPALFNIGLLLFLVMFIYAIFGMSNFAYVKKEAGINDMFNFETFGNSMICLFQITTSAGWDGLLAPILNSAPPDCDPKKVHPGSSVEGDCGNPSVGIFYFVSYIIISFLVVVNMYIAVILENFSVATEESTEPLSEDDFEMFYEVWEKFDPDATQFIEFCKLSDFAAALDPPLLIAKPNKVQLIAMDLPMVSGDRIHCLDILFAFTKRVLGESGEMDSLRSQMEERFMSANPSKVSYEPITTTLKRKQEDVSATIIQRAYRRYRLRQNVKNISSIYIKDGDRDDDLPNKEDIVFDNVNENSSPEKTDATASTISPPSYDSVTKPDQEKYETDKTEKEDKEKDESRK

COc1cc(-c2cccc(C(F)(F)F)c2)c(F)cc1-c1nccc2cc(S(=O)(=O)Nc3ccon3)ccc12
CL free (Canis familiaris): 60 mL/min/kg | AUC [1]: 44.2 µM·h | Activity (Mus musculus [2]): Active | microsomal CLint at 1 µM [3]: < 14 µL/min/mg | fraction unbound at 5 µM [4]: 0.0087 | pIC50 [5]: 4.80 | AUC [6]: 101 µM·h | pIC50 [7]: 5.40 | Tmax [8]: 6 h | pIC50 [9]: 4.92 | CL free (Rattus norvegicus): 433 mL/min/kg | solubility thermodynamic at 48 h [10]: 432 µM (≈ 235 µg/mL) | pIC50 [11]: 7.44 | half-life [12]: 6.2 h | bioavailability [13]: 63% | pIC50 [14]: 7.77 | fraction unbound at 5 µM [15]: 0.0116 | clearance [16]: 0.383 mL/min/kg | pIC50 (Cytochrome P450 3A4): < 4.82 | bioavailability [17]: 54% | concentration (Plasma [18]): 137 µM | pIC50 [19]: 4.77 | concentration (Plasma [20]): 106 µM | pIC50 [21]: 7.44 | pIC50 [22]: 5.16 | Cp(f) (Plasma [23]): 1.23 µM | pIC50 (Cytochrome P450 2C9): 6.37 | Tmax [24]: 2 h | fraction unbound at 5 µM [25]: 0.0066 | Activity (Mus musculus [26]): Non-Toxic | microsomal CLint at 1 µM [27]: < 14 µL/min/mg | Cp(f) (Plasma [28]): 0.246 µM | pIC50 (Cytochrome P450 2D6): < 4.82 | pIC50 [29]: 5.40 | pIC50 [30]: < 5.00 | Ratio [31]: 45 | pIC50 (Cytochrome P450 1A2): < 4.82 | pIC50 [32]: 4.92 | Vd [33]: 2.1 L/kg
